As usually defined, the inhibition is the change of the read-out against control, counted positive when it falls. Usually IC50 stands for the concentration that inhibits the measured activity by half. The ED50 is the dose at which the effect has come halfway, by size or by number of responders.

The values below come from ChEMBL document CHEMBL1122651, “5-Aryl-3-azabicyclo[3.2.0]heptan-6-one ketals, compounds with morphine-like analgesic activity” (J Med Chem, 1984).

Some results are limits rather than exact numbers.

The species named for assay [1] is Rattus norvegicus. The settings on record: Brain, at 0.78 µM.
The species entered for assay [2] is Rattus norvegicus. Description: (§1) Concentration of drug required to inhibit the stereospecific binding of [3H]naloxone (5 nM) to homogenates of rat brain minus cerebellum in the presence of 100 mM NaCl. The class given is functional. The method, boiled down:
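Displacement of [3H]naloxone (5 nM) from stereospecific sites in rat brain homogenate (minus cerebellum), run with 100 mM NaCl added. Eight displacing ligand concentrations, each analysis in triplicate. Value is the drug concentration giving 50% inhibition of binding.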

The species entered for assay [3] is Rattus norvegicus. The following applies: Brain, at 25 µM.
For assay [4], the species on record is Rattus norvegicus. The experiment in a line: Concentration of drug required to inhibit the stereospecific binding of [3H]-naloxone (5 nM) to homogenates of rat brain minus cerebellum in the absence of 100 mM NaCl. The class given is functional, organism-based.
The test system of assay [5] is Rattus norvegicus. Description: Analgesic activity of intraperitoneally administered compound was determined by the inflamed rat-paw reversal of abnormal (three-legged) gait. The following applies: ip. The class given is functional. The essentials:
(§2)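 Rats with an inflamed paw and abnormal three-legged gait, dosed with compound or vehicle. Reversal of the abnormal gait is scored. A reduction of abnormal gait of at least 50% counts as a positive analgesic response. ED50 and 95% confidence limits by Finney's linear arc sine transformation.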

For assay [6], the system named is Rattus norvegicus. Description: Analgesic activity of subcutaneously administered compound was determined by the inflamed rat-paw reversal of abnormal (three-legged) gait; 0.06-2.0. The settings on record: sc.
The species entered for assay [7] is Rattus norvegicus. The experiment in a line: animal or person. The settings on record: po.
The species entered for assay [8] is Rattus norvegicus. The description is as §1.
Assay [9] deals with Rattus norvegicus. Description: Analgesic activity of intraperitoneally administered compound was determined by the inflamed rat-paw reversal of abnormal (three-legged) gait; 8/10 Active. The class given is functional. The following applies: ip. The essentials:
as §2

For assay [10], the species on record is Rattus norvegicus. Description: Ability to displace [3H]naloxone binding from homogenates of rat brain minus cerebellum at the concentration of 0.78 uM. The method, boiled down: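 Competition binding of [3H]naloxone to rat brain homogenate with cerebellum removed. Pert–Snyder procedure as modified by Ong et al. Percent inhibition of stereospecific binding read at a single drug concentration of 0.78 μM.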

For assay [11], the system named is Rattus norvegicus. The experiment in a line: Analgesic activity of intraperitoneally administered compound was determined by the inflamed rat-paw reversal of abnormal (three-legged) gait; 4/4 Active. The class given is functional. The settings on record: ip. The essentials:
as §2

For assay [12], the system named is Rattus norvegicus. The experiment in a line: Analgesic activity of intraperitoneally administered compound was determined by the inflamed rat-paw reversal of abnormal (three-legged) gait; R (reject) highest dose tested inactive. It counts as functional. The following applies: ip. The essentials: as §2
Assay [13] has as its system Rattus norvegicus. The experiment in a line: Analgesic activity of perorally administered compound was determined by the inflamed rat-paw reversal of abnormal (three-legged) gait. The settings on record: po. It counts as functional. The essentials: as §2

`COC1(OC)CC2CN(C)CC21c1cccc(O)c1` (stereo not drawn): the results for the inhibition in the assay listed under Rattus norvegicus [1] and in the assay filed under Rattus norvegicus [3] were 85% and 99%, respectively. For the same molecule, the IC50 in the assay listed under Rattus norvegicus [2] came out at 579 nM; in the assay listed under Rattus norvegicus [4] it was 61 nM. The ED50 in the assay on Rattus norvegicus [5] is around 3 mg/kg.

Consider `CN1CC[C@]23c4c5ccc(O)c4O[C@H]2[C@@H](O)C=C[C@H]3[C@H]1C5.CN1CC[C@]23c4c5ccc(O)c4O[C@H]2[C@@H](O)C=C[C@H]3[C@H]1C5.O=S(=O)(O)O`, for which the ED50 in the assay on Rattus norvegicus [6] is 0.4 mg/kg; in the assay filed under Rattus norvegicus [7], 35 mg/kg. The figures for the inhibition in the assay listed under Rattus norvegicus [1] and in the assay listed under Rattus norvegicus [3] were 97% and 100%, respectively. Also, the IC50 in the assay listed under Rattus norvegicus [4] came out at 74 nM; in the assay filed under Rattus norvegicus [8] it was 380 nM.

As for `C=CCN1CC[C@]23c4c5ccc(O)c4O[C@H]2C(=O)CC[C@@]3(O)[C@H]1C5` [NALOXONE], the values for the IC50 in the assay listed under Rattus norvegicus [2] and in the assay filed under Rattus norvegicus [4] were 42 nM and 46 nM, respectively.

Turning to `COc1cccc(C23CN(C)CC2CC32OCC(C)(C)CO2)c1.O=C(O)/C=C/C(=O)O` (stereo not drawn), in the assay with Rattus norvegicus [9], the ED50 was below 25 mg/kg.

Regarding `COC1(OC)CC2CN(C)CC21c1ccccc1` (stereo not drawn), the figures for the inhibition in the assay filed under Rattus norvegicus [10] and in the assay listed under Rattus norvegicus [3] were 13% and 62%, respectively. For the same molecule, in the assay with Rattus norvegicus [11], the ED50 was below 25 mg/kg.

Take `COc1cccc(C23CN(C)CC2CC3=O)c1` (stereo not drawn): the values for the inhibition in the assay filed under Rattus norvegicus [1] and in the assay listed under Rattus norvegicus [3] were 12% and 22%, respectively. For the same molecule, the ED50 in the assay on Rattus norvegicus [12] was found to be 25 mg/kg.

With `COc1ccc2c3c1O[C@H]1[C@@H](O)C=C[C@H]4[C@@H](C2)N(C)CC[C@@]341` [CODEINE], the IC50 in the assay listed under Rattus norvegicus [2] was 22000 nM; in the assay filed under Rattus norvegicus [4], 2600 nM.

On to `COc1cccc(C23CN(C)CC2CC3(OC)OC)c1` (stereo not drawn), for which the inhibition in the assay listed under Rattus norvegicus [10] is 7%; in the assay listed under Rattus norvegicus [3], 61%. The IC50 in the assay listed under Rattus norvegicus [2] is 62500 nM; in the assay filed under Rattus norvegicus [4] it was 9920 nM. The 50% effective dose (ED50) in the assay with Rattus norvegicus [13] came out at 4 mg/kg.

Take `C=CCN1CC[C@]23CCCC[C@H]2[C@H]1Cc1ccc(O)cc13` [LEVALLORPHAN]: the half-maximal inhibitory concentration (IC50) in the assay listed under Rattus norvegicus [2] is 34 nM; in the assay filed under Rattus norvegicus [4], 9 nM.

As to `COc1cccc(C23CNCC2CC3(OC)OC)c1` (stereo not drawn), the ED50 in the assay with Rattus norvegicus [5] is above 25 mg/kg.

Turning to `COC1(OC)CC2CN(C)CC21c1ccc(C)cc1` (stereo not drawn), the values for the inhibition in the assay filed under Rattus norvegicus [10] and in the assay listed under Rattus norvegicus [3] were 11% and 62%, respectively. Besides, in the assay with Rattus norvegicus [12], the 50% effective dose (ED50) is 25 mg/kg.
